# In ChEMBL document CHEMBL4680229, “Design, synthesis and bioactivity study of N-salicyloyl tryptamine derivatives as multifunctional agents for the treatment of neuroinflammation” (Eur J Med Chem, 2020):
# Calls of active or inactive are those of the source. No cut-off for these calls is given here.
# Columns and labels:
# C6 [1] = assay: Inhibition of LPS-induced NO production in rat C6 cells incubated for 24 hrs by Griess reagent based assay; assay type: functional, cell-based; conditions: C6, 24 h
# Outline: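 C6 cells at 5×10^5 cells/mL, LPS 10 μg/mL plus compound at 2.5–40 μM final for 24 h. Nitrite measured with Griess reagent at 540 nm against a NaNO2 standard; IC50 from three repeats.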
# [2] = Cmax in Sprague-Dawley rat at 50 mg/kg, ip up to 24 hrs by LC-MS analysis; assay type: ADME, organism-based; design: route intraperitoneal, dose 50 mg/kg, time <=24; conditions: in vivo
# Outline: (§1)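 Male Sprague-Dawley rats, six per group, single 50 mg/kg intraperitoneal dose; parameters derived by non-compartmental analysis using the linear trapezoidal method; mean ± SD, n = 6.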
# [3] = Toxicity in Kunming mouse assessed as changes in heart at 1000 mg/kg, po after 14 days; assay type: organism-based; conditions: in vivo, 336 h, time 14 day
# Outline: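 Mice, five male and five female, given a single oral dose of 1000 mg/kg and observed for behaviour for 14 days. Heart, liver, kidney and stomach then examined grossly and after H&E staining, compared with vehicle controls.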
# BV-2 [4] = assay: Antiinflammatory activity against LPS-induced mouse BV-2 cells assessed as decrease in iba-1 protein expression at 20 uM after 24 hrs by DAPI staining based confocal laser microscopic method; assay type: functional, cell-based
# Outline: (§2)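 Cells on glass slides with compound at 20 μM final for 24 h: C6 with LPS 10 μg/mL stained for GFAP, BV2 with LPS 1 μg/mL stained for Iba-1. Fixed in 4% paraformaldehyde, blocked in 1% BSA/0.3% Triton X-100, primary antibody 1:100 overnight at 4 °C, secondary 1:200, DAPI mount, confocal imaging. Intensity given as % of LPS group, n = 3.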
# [5] = Inhibition of LPS-induced NO production in mouse BV-2 cells incubated for 24 hrs by Griess reagent based assay; assay type: functional, cell-based; conditions: BV-2, 24 h
# Outline: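 BV2 cells at 5×10^5 cells/mL, LPS 1 μg/mL plus compound at 2.5–40 μM final for 24 h. Supernatant nitrite measured with Griess reagent for 15 min at room temperature in the dark, 540 nm, against a NaNO2 standard curve; IC50 from three repeats.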
# [6] = Half life in Sprague-Dawley rat at 50 mg/kg, ip up to 24 hrs by LC-MS analysis; assay type: ADME, organism-based; conditions: in vivo; outline: as §1
# [7] = molecular target: Prostaglandin G/H synthase 1 (Homo sapiens) (UniProt P23219); assay: Inhibition of human COX1 assessed as reduction in PGF2alpha formation using arachidonic acid as substrate incubated for 10 mins by ELISA
# C6 [8] = assay: Inhibition of LPS-induced TNFalpha production in rat C6 cells after 24 hrs by ELISA; assay type: functional, cell-based; conditions: dose 10-40 µM
# Outline: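 C6 cells at 5×10^5 cells/mL stimulated with LPS 10 μg/mL; compound at 10, 20 or 40 μM final for 24 h. Supernatant TNF-α measured by sandwich ELISA at 450 nm; at least three independent experiments.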
# [9] = Toxicity in LPS-induced hippocampal neuroinflammatory Kunming mouse model assessed as behavioral changes at 50 mg/kg, ip administered bid for 6 days […]; assay type: organism-based; conditions: in vivo, 144 h, time 6 day
# Outline: (§3)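 Male Kunming mice (8 weeks, 20–25 g, n = 10/group) were anaesthetised with i.p. chloral hydrate, then given LPS (3 μL of 10 mg/mL) into the lateral ventricle at 0.5 μL/min; sham mice received 3 μL saline. Compound was then given i.p. at 50 mg/kg in saline with 1% methyl cellulose for six consecutive days. Behaviour and deaths were recorded, and hippocampal slices were Nissl-stained.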
# [10] = molecular target: T1, Prostaglandin G/H synthase 2 (Mus musculus) (UniProt Q05769); assay: Inhibition of COX2 in LPS-induced mouse BV-2 cells assessed as reduction in PGE2 production after 24 hrs by ELISA; assay type: cell-based
# T1 sequence (whole entry): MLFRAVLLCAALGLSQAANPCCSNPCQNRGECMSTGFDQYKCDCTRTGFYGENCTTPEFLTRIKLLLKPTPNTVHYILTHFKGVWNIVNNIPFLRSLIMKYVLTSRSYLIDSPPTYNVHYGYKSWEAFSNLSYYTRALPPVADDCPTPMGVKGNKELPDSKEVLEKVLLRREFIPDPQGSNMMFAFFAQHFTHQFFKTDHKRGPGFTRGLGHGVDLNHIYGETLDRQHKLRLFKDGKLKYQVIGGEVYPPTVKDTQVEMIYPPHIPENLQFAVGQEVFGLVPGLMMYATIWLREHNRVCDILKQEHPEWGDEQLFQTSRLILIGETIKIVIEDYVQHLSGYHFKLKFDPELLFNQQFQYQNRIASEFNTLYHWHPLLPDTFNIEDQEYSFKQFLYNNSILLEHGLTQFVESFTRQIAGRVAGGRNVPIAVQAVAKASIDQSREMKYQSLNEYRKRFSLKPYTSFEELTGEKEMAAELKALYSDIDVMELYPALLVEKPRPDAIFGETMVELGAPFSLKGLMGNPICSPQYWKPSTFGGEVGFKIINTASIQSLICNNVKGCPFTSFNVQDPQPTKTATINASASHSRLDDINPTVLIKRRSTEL
# Outline: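 BV2 cells at 5×10^5 cells/mL stimulated with LPS 1 μg/mL; compound at 10, 20 or 40 μM final for 24 h, DMSO in blanks. Supernatant TNF-α and IL-10 measured by sandwich ELISA and PGE2 by competitive ELISA, OD at 450 nm; at least three independent experiments.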
# [11] = Toxicity in LPS-induced hippocampal neuroinflammatory Kunming mouse model assessed as death at 50 mg/kg, ip administered bid for 6 days […]; assay type: organism-based; conditions: in vivo, 144 h, time 6 day; outline: as §3
# [12] = Toxicity in po dose Kunming mouse after 14 days; assay type: organism-based; conditions: in vivo, time 14 day
# Outline: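 Acute toxicity followed OECD guidelines in ten mice (five male, five female). A single oral dose of 1000 mg/kg was given, with a vehicle control group. Behaviour was observed over 14 days. Mice were then sacrificed for gross and H&E histological examination of heart, liver, kidney and stomach.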
# C6 [13] = assay: Antiinflammatory activity against LPS-induced rat C6 cells assessed as decrease in GFAP protein expression at 20 uM after 24 hrs by DAPI staining based confocal laser microscopic method; assay type: functional, cell-based; outline: as §2
# Mus musculus = assay: Antiinflammatory activity against LPS-induced hippocampal neuroinflammatory Kunming mouse model assessed as reduction in GFAP level in hippocampus at 50 mg/kg, ip administered bid for 6 days by Western blot analysis; assay type: functional, organism-based; conditions: time 6.0 day
# BV-2 [14] = assay: Antiinflammatory activity against LPS-induced mouse BV-2 cells assessed as decrease in INOS protein expression at 40 uM after 24 hrs by Western blot analysis relative to control; assay type: functional; design: scale not given: the % may be the effect or the level left
# Outline: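 BV2 cells in DMEM with 10% FBS; LPS 1 μg/mL plus compound at 10, 20 or 40 μM final for 24 h. Lysates in RIPA with 1 mM PMSF; 30 μg protein on 8% SDS-PAGE and blotted for iNOS and COX-2, GAPDH as reference; ECL detection and densitometry; at least three independent experiments.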
Structure (SMILES),IC50 (C6 [1]) [µM],Cmax [2] [ng/mL],Activity [3],Activity (BV-2 [4]),IC50 [5] [µM],half-life [6] [h],IC50 [7] [µM],inhibition (C6 [8]),Activity [9],inhibition [10],Activity [11],LD50 at 336 h [12] [mg/kg],Activity (C6 [13]),Activity (Mus musculus),Activity (BV-2 [14])
Cc1ccc(C(=O)NCCc2c[nH]c3ccccc23)c(O)c1,7.48,2100,Non-Toxic,Active,4.94,13.9,16.4,Dose-dependent effect,Non-Toxic,Dose-dependent effect,Non-Toxic,> 1000,Active,Active,100%
O=C(NCCc1c[nH]c2ccc(O)cc12)c1ccccc1Nc1ccccc1,6.73,6080,Non-Toxic,Active,37.2,2.72,0.38,Dose-dependent effect,Non-Toxic,Dose-dependent effect,Non-Toxic,> 1000,Active,Active,inactive
